For eleven molecules, IC50 and Selectivity Index results are on record in ChEMBL document CHEMBL1255538, “Synthesis and molecular docking study of novel coumarin derivatives containing 4,5-dihydropyrazole moiety as potential antitumor agents” (Bioorg Med Chem Lett, 2010).

Assay [1] concerns the target Telomerase reverse transcriptase (Homo sapiens, UniProt O14746). Kind of assay: Inhibition of telomerase in human SGC7901 cells by TRAP assay. It counts as cell-based, SGC-7901. The method in brief:
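Modified TRAP assay using SGC-7901 cell extract as the telomerase source. IC50 taken from three experiments in triplicate, mean ± SD.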

The test system of a further assay is A-431. Kind of assay: Cytotoxicity against human A431 cells after 48 hrs by MTT assay. In kind it is functional, cell-based. The method in brief: (§1)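 Tumour cells grown to log phase in RPMI 1640 with 10% FBS, seeded at 3 × 10⁴ cells/mL, preincubated 24 h at 37 °C, 5% CO₂. Test samples at pre-set concentrations were added to 6 wells, with 5-fluorouracil as positive reference, for 48 h. MTT was then added for 4 h, formazan was dissolved in DMSO and absorbance read at 570 nm. IC50 from three experiments in triplicate, mean ± SD.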

The next assay concerns PC-3. Kind of assay: Cytotoxicity against human PC3 cells after 48 hrs by MTT assay. In kind it is functional, cell-based. In a few lines: as §1
Assay [2] addresses DNA polymerase I, thermostable (Thermus aquaticus, UniProt P19821). The assay can be described thus: Inhibition of Taq polymerase. The method in brief: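 Taq polymerase inhibition was monitored alongside the modified TRAP assay to detect interference with the amplification step. IC50 was the concentration giving 50% Taq polymerase inhibition.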
The test system of assay [3] is SGC-7901. Kind of assay: Cytotoxicity against human SGC7901 cells after 48 hrs by MTT assay. It counts as functional, cell-based. In a few lines:
as §1

Assay [4] relates to SGC-7901. Kind of assay: Selectivity index, ratio of IC50 for Taq polymerase to IC50 for telomerase in human SGC7901 cells. In kind it is cell-based. In a few lines:
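Ratio of the concentration giving 50% Taq polymerase inhibition to the concentration giving 50% telomerase inhibition. Telomerase was measured by modified TRAP with SGC-7901 cell extract.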

The mark [5] stands for this setting: Homo sapiens, A-431, 48 h, read-out: IC50.
[6] abbreviates: Homo sapiens, PC-3, 48 h, read-out: IC50.
Setting [7] is: Homo sapiens, SGC-7901, 48 h, read-out: IC50.

Values after ≈ are worked out from the molar mass of the structure shown.

Chain of DNA polymerase I, thermostable (P19821 whole entry): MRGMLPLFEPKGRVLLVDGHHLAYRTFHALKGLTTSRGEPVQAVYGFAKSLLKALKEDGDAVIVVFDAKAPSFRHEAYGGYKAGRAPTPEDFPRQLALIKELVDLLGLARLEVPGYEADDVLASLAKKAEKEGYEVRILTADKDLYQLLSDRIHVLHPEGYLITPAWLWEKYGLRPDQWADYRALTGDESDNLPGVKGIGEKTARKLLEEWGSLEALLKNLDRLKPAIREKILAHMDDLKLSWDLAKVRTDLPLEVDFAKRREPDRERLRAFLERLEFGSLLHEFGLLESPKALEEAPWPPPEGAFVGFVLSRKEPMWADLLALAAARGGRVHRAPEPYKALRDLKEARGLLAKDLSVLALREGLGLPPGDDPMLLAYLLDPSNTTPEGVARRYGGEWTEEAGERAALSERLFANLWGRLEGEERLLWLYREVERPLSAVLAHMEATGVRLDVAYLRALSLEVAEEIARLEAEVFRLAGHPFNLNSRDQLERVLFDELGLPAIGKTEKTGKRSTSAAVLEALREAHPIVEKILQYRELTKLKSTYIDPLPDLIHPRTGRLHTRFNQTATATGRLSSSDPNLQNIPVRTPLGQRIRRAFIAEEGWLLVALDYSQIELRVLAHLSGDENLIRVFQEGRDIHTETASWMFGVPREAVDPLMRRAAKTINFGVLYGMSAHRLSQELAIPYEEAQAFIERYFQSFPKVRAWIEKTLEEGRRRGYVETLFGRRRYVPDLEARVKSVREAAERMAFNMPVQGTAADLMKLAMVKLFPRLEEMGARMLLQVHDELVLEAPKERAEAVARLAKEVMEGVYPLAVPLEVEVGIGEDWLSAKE
Chain of Telomerase reverse transcriptase (O14746 whole entry): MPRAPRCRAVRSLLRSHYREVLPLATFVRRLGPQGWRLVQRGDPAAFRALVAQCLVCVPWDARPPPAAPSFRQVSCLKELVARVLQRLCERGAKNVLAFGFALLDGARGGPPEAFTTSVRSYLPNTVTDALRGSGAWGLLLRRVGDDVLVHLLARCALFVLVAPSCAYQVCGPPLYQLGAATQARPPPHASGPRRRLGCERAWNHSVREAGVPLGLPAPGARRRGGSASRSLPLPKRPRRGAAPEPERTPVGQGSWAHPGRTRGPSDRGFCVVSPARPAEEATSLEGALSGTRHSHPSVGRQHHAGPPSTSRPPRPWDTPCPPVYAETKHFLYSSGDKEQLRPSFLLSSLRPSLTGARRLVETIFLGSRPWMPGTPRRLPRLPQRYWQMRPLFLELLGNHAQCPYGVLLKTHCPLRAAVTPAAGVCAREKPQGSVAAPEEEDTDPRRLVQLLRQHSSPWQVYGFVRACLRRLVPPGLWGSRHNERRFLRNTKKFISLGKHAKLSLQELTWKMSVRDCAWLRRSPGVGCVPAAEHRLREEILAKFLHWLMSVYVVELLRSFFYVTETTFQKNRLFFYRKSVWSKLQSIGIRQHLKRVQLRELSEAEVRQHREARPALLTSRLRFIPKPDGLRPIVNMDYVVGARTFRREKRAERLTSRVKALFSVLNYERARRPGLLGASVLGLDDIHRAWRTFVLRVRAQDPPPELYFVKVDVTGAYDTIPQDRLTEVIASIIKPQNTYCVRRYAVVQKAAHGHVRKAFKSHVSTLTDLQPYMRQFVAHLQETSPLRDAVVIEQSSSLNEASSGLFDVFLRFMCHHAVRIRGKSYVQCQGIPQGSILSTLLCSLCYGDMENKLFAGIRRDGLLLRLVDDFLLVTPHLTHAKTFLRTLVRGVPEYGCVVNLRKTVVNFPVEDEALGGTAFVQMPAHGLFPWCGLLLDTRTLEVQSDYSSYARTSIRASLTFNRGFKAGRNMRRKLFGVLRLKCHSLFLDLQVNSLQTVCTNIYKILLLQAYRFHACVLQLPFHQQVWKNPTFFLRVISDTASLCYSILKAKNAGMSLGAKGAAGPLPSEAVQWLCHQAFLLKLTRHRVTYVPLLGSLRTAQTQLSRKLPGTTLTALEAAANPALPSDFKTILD

Turning to `CC(=O)N1N=C(c2cc3ccccc3oc2=O)CC1c1ccccc1Cl` (centres undefined), the IC50 worked out at 6.5 µM in assay [1] (read-out: IC50); 50.6 µg/mL (≈ 138 µM) in the assay on A-431 (setting [5]); 55.1 µg/mL (≈ 150 µM) in the assay on PC-3 (setting [6]); 16.8 µM in assay [2] (read-out: IC50); 29.9 µg/mL (≈ 81.6 µM) in the assay on SGC-7901 [3] (setting [7]). For the same molecule, the Selectivity Index in the assay on SGC-7901 [4] turned out to be 2.6.
`COc1ccc(C2CC(c3cc4ccccc4oc3=O)=NN2C(C)=O)cc1` (centres undefined): the IC50 in assay [1] (read-out: IC50) was 36.7 µM; with A-431 (setting [5]) it was 68.7 µg/mL (≈ 190 µM); with PC-3 (pc-3) it was “Not Active”; in assay [2] it was “Not Active”; in the assay on SGC-7901 [3] (setting [7]) it was 48.7 µg/mL (≈ 134 µM).
Regarding `CC[n+]1c(-c2ccccc2)c2cc(N)ccc2c2ccc(N)cc21` [HOMIDIUM BROMIDE], the IC50 in assay [1] (read-out: IC50) was found to be 2.5 µM.
As for `CC(=O)N1N=C(c2cc3c(Br)cccc3oc2=O)CC1c1ccccc1` (centres undefined), the IC50 in assay [1] (read-out: IC50) was determined as 1.8 µM; with A-431 (setting [5]) it was 48.1 µg/mL (≈ 117 µM); with PC-3 (setting [6]), 58.1 µg/mL (≈ 141 µM); in assay [2] (read-out: IC50) it was 4 µM; with SGC-7901 [3] (setting [7]) it was 28.9 µg/mL (≈ 70.3 µM). In addition, the Selectivity Index with SGC-7901 [4] was 2.2.
For `CC1=NN(C=O)C(c2ccccc2O)C1` (centres undefined), the IC50 result is “Not Active” in assay [1] (sgc-7901); “Not Active” in the assay on A-431 (a-431); 65.1 µg/mL (≈ 319 µM) with PC-3 (setting [6]); “Not Active” in assay [2]; “Not Active” with SGC-7901 [3] (sgc-7901).
With `O=c1[nH]cc(F)c(=O)[nH]1` [FLUOROURACIL], the IC50 in the assay with A-431 (setting [5]) came to 2.17 µg/mL (≈ 16.7 µM); in the assay on PC-3 (setting [6]), 2.48 µg/mL (≈ 19.1 µM).
`CC(=O)N1N=C(c2cc3c(Br)cccc3oc2=O)CC1c1ccc(O)cc1` (centres undefined): the IC50 in assay [1] (read-out: IC50) is 4 µM; in the assay on A-431 (setting [5]), 68.3 µg/mL (≈ 160 µM); in the assay with PC-3 (setting [6]), 38.8 µg/mL (≈ 90.7 µM); in assay [2] (read-out: IC50), 10 µM; in the assay with SGC-7901 [3] (setting [7]), 22.3 µg/mL (≈ 52.3 µM). For the same molecule, the Selectivity Index in the assay on SGC-7901 [4] was 2.5.
As for `CC(=O)N1N=C(c2cc3ccccc3oc2=O)CC1c1ccc(Cl)cc1Cl` (centres undefined), the IC50 was determined as 9.6 µM in assay [1] (read-out: IC50); 68.7 µg/mL (≈ 171 µM) with A-431 (setting [5]); 46.7 µg/mL (≈ 116 µM) in the assay on PC-3 (setting [6]); 20.7 µM in assay [2] (read-out: IC50); 39.9 µg/mL (≈ 99.5 µM) in the assay on SGC-7901 [3] (setting [7]). The Selectivity Index with SGC-7901 [4] worked out at 2.1.
Consider `COc1ccc(/C=C/C(=O)c2cc3ccccc3oc2=O)cc1`, for which the IC50 result (in assay [1] (sgc-7901); in the assay with A-431 (a-431); in the assay on PC-3 (pc-3); in assay [2]; in the assay with SGC-7901 [3] (sgc-7901)) was “Not Active” in each case.
In the case of `CC(=O)N1N=C(c2cc3ccccc3oc2=O)CC1c1ccccc1` (centres undefined), the IC50 in assay [1] (read-out: IC50) was found to be 2 µM; with A-431 (setting [5]), 51.7 µg/mL (≈ 156 µM); with PC-3 (setting [6]) it was 40.2 µg/mL (≈ 121 µM); in assay [2] (read-out: IC50) it was 6 µM; in the assay with SGC-7901 [3] (setting [7]), 2.69 µg/mL (≈ 8.09 µM). In the assay on SGC-7901 [4], the Selectivity Index was 3.
As for `CC(=O)N1N=C(c2cc3ccccc3oc2=O)CC1c1ccc(O)cc1` (centres undefined), the IC50 in assay [1] (read-out: IC50) was 29.1 µM; in the assay with A-431 (setting [5]), 73 µg/mL (≈ 209 µM); in the assay on PC-3 (setting [6]) it was 58.7 µg/mL (≈ 169 µM); in assay [2] (read-out: IC50) it was 58.5 µM; in the assay with SGC-7901 [3] (setting [7]), 35.9 µg/mL (≈ 103 µM). In the assay on SGC-7901 [4], the Selectivity Index worked out at 2.
